Screens deposited in PubChem by several laboratories.
PLAP act: activates human placental alkaline phosphatase | P05187 | purified PLAP enzyme, luminescent substrate read-out; active compounds read high | activation fold at 20 µM | 1.2% of 96,000 active; in the data active = activation fold above about 2
PostGolgi yeast: growth inhibition of a yeast mutant, post-Golgi transport screen. post-Golgi transport phenotypic cell assay. inhibition, % at 10 µM. 0.9% of 98,000 active;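 also: yeast cells grown in 1536-well plates; yeast grown about 18 h at 30C before absorbance read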
HePTP inhibitor: inhibitors of human HePTP phosphatase | inhibition, % at 20 µM | recombinant HePTP phosphatase activity, OD absorbance | P35236 | 0.64% of 110,000 active; in the data active = inhibition above about 50%;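 also: plate controls were vehicle for no effect and reference inhibitor for full effect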
Target sequence (P35236 whole entry, looked up): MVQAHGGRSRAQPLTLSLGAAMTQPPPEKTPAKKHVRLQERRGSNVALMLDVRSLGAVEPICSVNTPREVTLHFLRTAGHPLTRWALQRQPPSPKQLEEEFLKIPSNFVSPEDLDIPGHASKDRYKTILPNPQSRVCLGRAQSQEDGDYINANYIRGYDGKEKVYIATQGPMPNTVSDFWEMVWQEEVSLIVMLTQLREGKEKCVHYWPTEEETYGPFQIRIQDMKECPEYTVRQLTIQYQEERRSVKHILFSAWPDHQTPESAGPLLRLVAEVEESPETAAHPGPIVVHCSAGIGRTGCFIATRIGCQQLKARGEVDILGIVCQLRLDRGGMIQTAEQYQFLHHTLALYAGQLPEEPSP
Ecoli tolC: growth inhibitors of E. coli BW25113 tolC mutant. OD615. growth inhibition, % at 10 µM (by protocol). 2.2% of 65,000 active. AID 573;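 active = growth inhibition at or above a cutoff equal to the mean over every tested compound plus 3 SD, cut at about 60% in these data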;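 also: growth measured after 20 h incubation at 37 °C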
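test system = E. coli BW25113 ΔtolC::kan bacteria | medium = LB with kanamycin 50 µg/mL | signal = OD at 615 nm | schedule = 37 °C, 20 h exposure | evaluation = % inhibition of E. coli growth | compound dosing = one dose of 10 µM final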
Ecoli WT expand: growth inhibitors of E. coli BW25113 wild type; OD600 absorbance; growth inhibition, % at 100 µM; 0.15% of 98,000 active; AID 710;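 active = growth inhibition above about 50% at one test dose, limit read from the data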;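 also: growth measured after 20 h incubation at 37 °C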
PostGolgi ctrl: growth of the yeast control strain, post-Golgi counter-screen | efflux-deficient yeast background strain, growth absorbance A615, 16 h | inhibition, % at 10 µM | 5% of 98,000 active | AID 738
Starred values were filed as active, the others as inactive; . = no result given. Compounds with a hit are over-represented: about 5.5% of the library has one in this group of screens. Rule as the data show it, unless noted: active = inhibition above about 30%; inactive = the rest.

SMILES	PLAP act	PostGolgi yeast	HePTP inhibitor	Ecoli tolC	Ecoli WT expand	PostGolgi ctrl
COc1ccc(N2C(=O)/C(=C/c3cc(Br)c(OC)c(OC)c3)C(=O)NC2=S)cc1	.	.	13	.	.	.
CCOC(=O)N1CCC(N2CCN(S(=O)(=O)c3ccc(Cl)cc3)CC2)CC1	2*	-1	.	.	6	8
Cc1onc(-c2ccccc2)c1C(=O)Nc1ccccc1N1CCOCC1	1.7	5	1	0	-3	15
CC(Oc1ccc(Cl)cc1Cl)C(=O)Nc1ccc(S(=O)(=O)Nc2cnc3ccccc3n2)cc1 (stereo unspecified)	1.7	57*	.	.	8	49*
CC(Cc1cccs1)NC(=O)Nc1ccc(Cl)c(Cl)c1 (stereo unspecified)	0.8	-4	.	.	20	69*
O=C(/C=C/c1cccc([N+](=O)[O-])c1)Nc1cc(C(F)(F)F)cc(C(F)(F)F)c1	.	.	-2	.	.	.
CCOC(=O)c1cc(CC)sc1NC(N)=O	.	.	-5	.	.	.
CCCOc1ccc(C2C(C(=O)OC)=C(C)N=C3SCCC(=O)N32)cc1OCC (stereo unspecified)	1.2	1	7	-1	2	5
Cc1oc2ccc(NS(=O)(=O)c3ccccc3)cc2c1C(=O)OC(C)C	.	.	-10	.	.	.
O=C(N/N=C/c1ccc[nH]1)c1sc2ccccc2c1Cl	1.2	-5	-2	.	4	6
Clc1ccc(OCCCc2nc(-c3ccncc3)no2)c(Cl)c1	0.9	92*	.	.	16	95*
CC1Cc2nc(SCC(N)=O)n(Cc3ccccc3)c(=O)c2S1 (stereo unspecified)	.	.	2	-2	.	.
O=[N+]([O-])c1ccc2nc(Sc3nc4ccccc4s3)sc2c1	.	.	-6	.	.	.
O=C(CSc1ncn[nH]1)c1ccccc1	2.2*	3	0	-17	0	3
O=C1NN(c2ccc(I)cc2)C(=O)/C1=C\c1ccccc1O	.	.	92*	.	.	.
CCC(c1nnnn1Cc1ccccc1)N(Cc1ccco1)Cc1cc2cc(OC)ccc2[nH]c1=O (stereo unspecified)	1.1	0	8	22	-6	41*
Cc1ccccc1N1OC2C(=O)N(Cc3ccccc3)C(=O)C2C1c1ccc(F)cc1 (stereo unspecified)	.	.	-5	.	.	.
COc1ccccc1-c1nnc2sc(-c3ccc(N(C)C)cc3)nn12	.	.	4	52	.	.
COc1ccc(NS(=O)(=O)c2cccc([N+](=O)[O-])c2)cc1Cl	.	.	0	.	.	.
CC(Oc1ccc(F)cc1)C(=O)Nc1sc2c(c1C(=O)NCc1cccnc1)CCCC2 (stereo unspecified)	1.1	0	.	.	-8	42*
COc1ccccc1NC(=O)c1cc(-c2cccs2)nc2ccccc12	.	.	8	.	.	.
O=C(Nc1ccc(N2CCCC2)c(Cl)c1)c1ccco1	0.7	.	-12	24	.	.
Cc1ccc(N2C(=O)CSC2c2cccc([N+](=O)[O-])c2)c(C)c1 (stereo unspecified)	.	.	-1	.	.	.
CCOC(=O)c1c(NC(=O)c2ccccc2Cl)sc2c1CCN(C(=O)OCC)C2	.	.	-21	.	.	.
O=C(N/N=C/c1ccc(-c2cccc(C(F)(F)F)c2)o1)c1cccc(F)c1	1.1	36*	.	.	-6	37*
SMILES	PLAP act	PostGolgi yeast	HePTP inhibitor	Ecoli tolC	Ecoli WT expand	PostGolgi ctrl
CCCCCn1c(CN(C)Cc2ccccc2)nc2c1c(=O)n(C)c(=O)n2C	2*	-5	7	28	-13	17
O=C(NCc1ccc(Cl)cc1)C(=O)Nc1cccc2ccccc12	.	.	8	.	.	.
CCOc1ccc(Nc2cc(=O)oc3ccccc23)cc1	1	-1	.	.	-5	48*
CCOC(=O)C(=O)Nc1ccc(C(N)=O)cc1	.	.	2	.	.	.
COc1ccc(-c2nnc(NC(=O)C(C)C)o2)cc1	0.8	-7	8	-3	-1	-2
Cc1csc(N2CCc3ccccc32)n1	1	13	3	-1	3	31*
CCCCc1nc(NCCNC(=O)c2ccccc2)c(C#N)c2c1CSC(C)(C)C2	1.6	15	.	.	-3	99*
Nc1ccccc1C(=O)Nc1ccc(C(=O)O)cc1	.	.	6	.	.	.
CCN(CC)c1cc(C)c2cc(NC(=O)CNC(C)=O)ccc2n1	1	18	-8	13	1	33*
CN1CCN(Cc2cccc(Oc3ccccc3)c2)CC1	1.4	21	.	.	7	1
Cc1noc(C)c1COC(=O)c1cc2c3ccccc3n(C)c2s1	1.5	-7	7	29	-24	37*
COc1cc(C(=O)Nc2ccc(S(=O)(=O)N3CCCCC3C)cc2)cc(OC)c1OC (stereo unspecified)	1	-7	-1	6	-6	29
c1ccc(-c2nc3nc4ccccc4nc3n2Cc2ccco2)cc1	1.3	-10	6	27	-4	32*
Cc1ccc(SC(C)C(=O)Nc2ncn[nH]2)cc1 (stereo unspecified)	2.1*	42*	1	-4	5	-4
COCCOC(=O)c1c(C)oc2ccc(OC(=O)c3ccccc3OC)cc12	.	.	-2	.	.	.
CCN1C(=O)/C(=C\c2ccc(N(C)C)cc2)SC1=S	.	.	-7	.	.	.
O=C(CCSc1nnc(-c2ccncc2)o1)Nc1ccc(Cl)cc1	0.8	102*	15	2	-11	99*
Cc1cc(C)c(OCCCN2CCOCC2)c(Cl)c1	.	.	11	.	.	.
O=[N+]([O-])c1ccc(Oc2cccc(F)c2)c2ccncc12	0.9	10	.	.	9	38*
CCCCN(CCCC)S(=O)(=O)c1ccc(C(=O)Nc2nnc(COC)o2)cc1	1.2	1	9	97*	5	-3
C=C(C)Cn1c(SCC(=O)NN)nnc1-c1ccc(Br)cc1	.	.	-3	.	.	.
COc1ccc(CN2CCN(C(=O)c3cccc(OC)c3OC)CC2)c(OC)c1	.	.	-11	.	.	.
CCCNC(=O)Cn1cnc2sc(C(=O)N3CCN(CCC)CC3)c(C)c2c1=O	1.2	0	7	-15	2	7
Cc1c(Cl)c([N+](=O)[O-])nn1Cc1ccc(C(=O)N/N=C\c2cccc(Br)c2)o1	1.3	67*	.	.	-8	18
O=C(O)c1cccc2c1NC(c1ccc([N+](=O)[O-])cc1)C1CC=CC21 (stereo unspecified)	.	.	103*	.	.	.
SMILES	PLAP act	PostGolgi yeast	HePTP inhibitor	Ecoli tolC	Ecoli WT expand	PostGolgi ctrl
O=C(NCc1ccccn1)C(=O)Nc1ccc(F)cc1	.	.	-3	.	.	.
COc1cc(NC(=O)c2cccs2)c(OC)cc1Cl	.	.	-5	.	.	.
O=C1Nc2ccccc2C12OCC(COc1ccc(Cl)cc1)O2 (stereo unspecified)	0.8	-9	-1	93*	12	23
Cc1ncc(CSc2nnnn2-c2ccccc2)c(N)n1	0.9	-3	5	18	12	32*
COC(=O)c1c(-c2ccc(OC)cc2OC)csc1N	.	.	-2	.	.	.
CC1CCCC(C)N1C(=O)CN1C(=O)C(C)(C)Oc2ccc(C(=O)NC3CCCCC3)cc21 (stereo unspecified)	1.4	2	3	84*	0	-2
O=C1CNCc2[nH]c3ccccc3c2N1c1ccccc1	0.8	-5	5	13	8	32*
CCOc1cc(C(c2c(C)[nH][nH]c2=O)c2c(C)[nH][nH]c2=O)ccc1OCc1ccc([N+](=O)[O-])cc1	2.7*	-7	.	.	-10	9
